Measurements of several laboratories.
Lines come from different studies, so protocols differ.

SMILES | organism | test | system | conditions | quantity | result
CC1=NN(CNc2ccc(C(=O)O)cc2)C(=O)C1=NNn1c(-c2ccccc2)nc2ccccc2c1=O | Aspergillus fumigatus | microbial growth, broth dilution | – | – | MIC | 50.5 µM
COc1ccc(-c2nc3ccccc3[nH]2)cc1O | Enterococcus faecalis | microbial growth, broth dilution | ATCC29212 | – | MIC | 64 µg/mL
CC1(C)OB(CC2c3ccccc3C(=O)N2C2CCCCC2)OC1(C)C (stereo not drawn) | Leishmania major | parasite growth | – | intracellular, amastigote | IC50 | 13.2 µM
COc1cccc(-n2cc(CN3CCN(C(=O)c4c(C)nc5ccc(Cl)cn45)CC3)nn2)c1 | Leishmania major | parasite growth, resazurin | – | 72 h, promastigote | IC50 | 112 µM
C=CCn1c(-c2ccc(Cl)c(Cl)c2)nc2ccccc21 | Enterococcus faecalis | microbial growth, broth dilution | ATCC29212 | – | MIC | 64 µg/mL
C[C@@H]1[C@H](O)[C@@H](C)/C=C/C=C/C=C/C=C/C=C/C=C/C=C/[C@H](O[C@@H]2O[C@H](C)[C@@H](O)[C@H](N)[C@@H]2O)C[C@@H]2O[C@](O)(C[C@@H](O)C[C@@H](O)[C@H](O)CC[C@@H](O)C[C@@H](O)CC(=O)O[C@H]1C)C[C@H](O)[C@H]2C(=O)O | Aspergillus fumigatus | microbial growth, resazurin | ATCC204305 | – | IC50 | 1.18 µg/mL
Cc1nc2ccc(Cl)cn2c1C(=O)N1CCN(Cc2cn(-c3ccccc3)nn2)CC1 | Leishmania major | parasite growth, resazurin | – | 72 h, promastigote | IC50 | 192 µM
C[C@@H](c1ncncc1F)[C@](O)(Cn1cncn1)c1ccc(F)cc1F | Acanthamoeba griffini | parasite growth, resazurin | – | 96 h | IC50 | 0.29 µM
Oc1ccc(Br)cc1-c1nc2ccccc2[nH]1 | Enterococcus faecalis | microbial growth, broth dilution | ATCC29212 | – | MIC | 128 µg/mL
CN(C)N1C(=O)c2ccccc2C1CB1OC(C)(C)C(C)(C)O1 (stereo not drawn) | Leishmania major | parasite growth | – | intracellular, amastigote | IC50 | 94.6 µM
Cc1ccn2c(C(=O)N3CCN(Cc4cn(-c5ccc([N+](=O)[O-])cc5)nn4)CC3)c(C)nc2c1 | Leishmania major | parasite growth, resazurin | – | 72 h, promastigote | IC50 | > 500 µM
Cc1ccc2nc(-c3ccccc3O)[nH]c2c1 | Enterococcus faecalis | microbial growth, broth dilution | ATCC29212 | – | MIC | 64 µg/mL
CC1=NN(CNc2ccccc2[N+](=O)[O-])C(=O)C1=NNn1c(-c2ccccc2)nc2ccccc2c1=O | Aspergillus fumigatus | microbial growth, broth dilution | – | – | MIC | 50.4 µM
C[C@@H]1[C@H](O)[C@@H](C)/C=C/C=C/C=C/C=C/C=C/C=C/C=C/[C@H](O[C@@H]2O[C@H](C)[C@@H](O)[C@H](N)[C@@H]2O)C[C@@H]2O[C@](O)(C[C@@H](O)C[C@@H](O)[C@H](O)CC[C@@H](O)C[C@@H](O)CC(=O)O[C@H]1C)C[C@H](O)[C@H]2C(=O)O | Aspergillus fumigatus | microbial growth | ATCC204305 | – | MIC | 1.35 µM
Cc1ccc2nc(-c3ccc(N(C)C)cc3)[nH]c2c1 | Enterococcus faecalis | microbial growth, broth dilution | ATCC29212 | – | MIC | 64 µg/mL
CCCCCCCCCc1cn(CCN2CCN(C(=O)c3c(C)nc4cc(C)ccn34)CC2)nn1 | Leishmania major | parasite growth, resazurin | – | 72 h, promastigote | IC50 | 38.5 µM
CC1=NN(CNc2ccc(O)cc2)C(=O)C1=NNn1c(-c2ccccc2)nc2ccccc2c1=O | Aspergillus fumigatus | microbial growth, broth dilution | – | – | MIC | 53.5 µM
Cc1nc2ccc(Cl)cn2c1C(=O)N1CCN(Cc2cn(-c3ccc(Br)cc3)nn2)CC1 | Leishmania major | parasite growth, resazurin | – | 72 h, promastigote | IC50 | 33.6 µM
N=C(NCCCCCCNC(=N)NC(=N)Nc1ccc(Cl)cc1)NC(=N)Nc1ccc(Cl)cc1 | Acanthamoeba griffini | parasite growth, resazurin | – | 96 h | IC50 | 7.38 µM
c1ccc2c(-c3nc4ccccc4[nH]3)c3ccccc3cc2c1 | Enterococcus faecalis | microbial growth, broth dilution | ATCC29212 | – | MIC | 64 µg/mL
Cc1ccn2c(C(=O)N3CCN(Cc4cn(-c5ccccc5)nn4)CC3)c(C)nc2c1 | Leishmania major | parasite growth, resazurin | – | 72 h, promastigote | IC50 | 246 µM
